Test results published in ChEMBL document CHEMBL1122279, “Importance of C-6 chirality in conferring irreversible opioid antagonism to naltrexone-derived affinity labels” (J Med Chem, 1983).

Experiments:
Mus musculus [1] = organism: Mus musculus; test: (§1) Agonist activity measured on mouse vas deferens (MVD); type: functional
Cavia porcellus [2] = organism: Cavia porcellus; test: Agonistic potency on the guinea pig ileal longitudinal muscle (GPI) relative to morphine.; type: functional, Muscle tissue
In short: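 Isolated guinea pig ileal longitudinal muscle was prepared by the Rang method. […] Only inhibition of contraction greater than 80% was counted.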

Cavia porcellus [3] = organism: Cavia porcellus; test: Irreversible antagonism to nalorphine was evaluated after 30 min incubation of GPI with the compound at 20 nM conc.; type: functional
In short: (§2)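 Guinea pig ileal longitudinal muscle was incubated with compound at the stated concentrations for 30 min, then washed 20 times. […] Result is the agonist IC50 after treatment divided by the control agonist IC50 in the same preparation.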

Mus musculus [4] = organism: Mus musculus; test: Antagonist potency relative to DADLE at 200 nM concentration; type: functional
In short: (§3)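 Mouse vas deferens (Henderson method) was pretreated with compound for 30 min, then washed 20 times. […] Result is the agonist IC50 after treatment divided by the control IC50 in the same tissue. Where the agonist fell short of a full (>70%) response, an IC30 ratio was estimated from the plotted curves.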

Mus musculus [5] = organism: Mus musculus; test: Percent of maximum inhibition of contraction of mouse vas deferens (MVD); type: functional
Cavia porcellus [6] = organism: Cavia porcellus; test: Irreversible antagonism to nalorphine was evaluated after 30 min incubation of GPI with the compound at 200 nM conc.; type: functional; in short: as §2
Mus musculus [7] = organism: Mus musculus; test: Antagonist potency relative to morphine at 200 nM concentration; type: functional; in short: as §3
Cavia porcellus [8] = organism: Cavia porcellus; test: Irreversible antagonism to morphine was evaluated after 30 min incubation of GPI with the compound at 20 nM conc.; type: functional; in short: as §2
Cavia porcellus [9] = organism: Cavia porcellus; test: Irreversible antagonism to morphine was evaluated after 30 min incubation of GPI with the compound at 200 nM conc.; type: functional; in short: as §2
Cavia porcellus [10] = organism: Cavia porcellus; test: Irreversible antagonistic potency in guinea pig ileal longitudinal muscle (GPI); type: functional; conditions: Muscle tissue
Cavia porcellus [11] = organism: Cavia porcellus; test: Irreversible antagonism to ethylketazocine (EK) was evaluated after 30 min incubation of GPI with the compound at 1000 nM conc.; type: functional; in short: as §2
Cavia porcellus [12] = organism: Cavia porcellus; test: Agonistic activity on the guinea pig ileal longitudinal muscle (GPI) relative to morphine at a dose of 1 uM; type: functional, Muscle tissue
Cavia porcellus [13] = organism: Cavia porcellus; test: Irreversible antagonism to morphine was evaluated after 30 min incubation of GPI with the compound at 1000 nM conc.; type: functional; in short: as §2
Mus musculus [14] = organism: Mus musculus; test: Irreversible antagonistic potency in mouse vas deferens (MVD); type: functional
In short: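 Mouse vas deferens (Henderson method) was pretreated with compound for 30 min, then washed 20 times. Where the agonist fell short of a full (>70%) response, an IC30 ratio was estimated from the plotted curves.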

Mus musculus [15] = organism: Mus musculus; test: Antagonist potency relative to morphine at 20 nM concentration; type: functional; in short: as §3
Mus musculus [16] = organism: Mus musculus; test: Antagonist potency relative to DADLE at 20 nM concentration; type: functional; in short: as §3
Cavia porcellus [17] = organism: Cavia porcellus; test: Irreversible antagonism to ethylketazocine (EK) was evaluated after 30 min incubation of GPI with the compound at 20 nM conc.; type: functional; in short: as §2
Cavia porcellus [18] = organism: Cavia porcellus; test: Irreversible antagonism to morphine was evaluated after 30 min incubation of GPI with the compound at 500 nM conc.; type: functional; in short: as §2
Cavia porcellus [19] = organism: Cavia porcellus; test: Irreversible antagonism to ethylketazocine (EK) was evaluated after 30 min incubation of GPI with the compound at 500 nM conc.; type: functional; in short: as §2
Mus musculus [20] = organism: Mus musculus; test: as §1; type: functional, organism-based
Mus musculus [21] = organism: Mus musculus; test: Antagonist potency relative to DADLE at 100 nM concentration; type: functional; in short: as §3
Mus musculus [22] = organism: Mus musculus; test: Antagonist potency relative to morphine at 100 nM concentration; type: functional; in short: as §3
Cavia porcellus [23] = organism: Cavia porcellus; test: Irreversible antagonism to ethylketazocine (EK) was evaluated after 30 min incubation of GPI with the compound at 200 nM conc.; type: functional; in short: as §2

SMILES: O=C(CI)N[C@H]1CCC2(O)C3Cc4ccc(O)c5c4C2(CCN3CC2CC2)[C@H]1O5 (stereo partly specified)
- IC30 (Mus musculus [1]): 200 nM
- IC50 ratio (Cavia porcellus [2]): 0.49
- IC50 ratio (Cavia porcellus [3]): 1.2
- IC50 ratio (Mus musculus [4]): 1.2
- max inhibition (Mus musculus [5]): 60%
- IC50 ratio (Cavia porcellus [6]): 0.87
- IC50 ratio (Mus musculus [7]): 2.5
- IC50 ratio (Cavia porcellus [8]): 0.97
- IC50 ratio (Cavia porcellus [9]): 1.1

SMILES: C=CCN1CC[C@]23c4c5ccc(O)c4O[C@H]2[C@@H](O)C=C[C@H]3[C@H]1C5 [NALORPHINE]
- IC50 (Cavia porcellus [10]): 51.3 nM

SMILES: CCOc1ccc2c(c1)C1(C)CCN(CC3CC3)C(C2=O)C1C (stereo unspecified) [ETHYLKETAZOCINE]
- IC50 (Cavia porcellus [10]): 0.973 nM

SMILES: C=CC(=O)N[C@@H]1CCC2(O)C3Cc4ccc(O)c5c4C2(CCN3CC2CC2)[C@H]1O5 (stereo partly specified)
- IC50 ratio (Cavia porcellus [11]): 1.5
- max inhibition (Cavia porcellus [12]): 40%
- IC50 ratio (Cavia porcellus [3]): 1.1
- IC50 ratio (Cavia porcellus [13]): 2.9
- IC50 ratio (Cavia porcellus [6]): 1.4
- IC50 ratio (Cavia porcellus [8]): 1.9
- IC50 ratio (Cavia porcellus [9]): 4.2

SMILES: CC(C)C[C@@H](NC(=O)[C@H](Cc1ccccc1)NC(=O)CNC(=O)[C@@H](C)NC(=O)[C@@H](N)Cc1ccc(O)cc1)C(=O)O [DADLE]
- IC50 (Mus musculus [14]): 0.357 nM

SMILES: Oc1ccc2c3c1O[C@H]1[C@H](N=C=S)CC[C@@]4(O)C(C2)N(CC2CC2)CCC314 (stereo partly specified)
- IC30 (Mus musculus [1]): 100 nM
- IC50 ratio (Mus musculus [15]): 13.8
- IC50 ratio (Mus musculus [16]): 1.8
- IC50 ratio (Cavia porcellus [2]): 1.9
- IC50 ratio (Cavia porcellus [3]): 1.5
- IC50 ratio (Mus musculus [4]): 6.9
- max inhibition (Mus musculus [5]): 43%
- IC50 ratio (Cavia porcellus [6]): 1.4
- IC50 ratio (Mus musculus [7]): 120
- IC50 ratio (Cavia porcellus [8]): 6.9
- IC50 ratio (Cavia porcellus [9]): 14.9

SMILES: COC(=O)/C=C\C(=O)N[C@H]1CC[C@@]2(O)C3Cc4ccc(O)c5c4C2(CCN3CC2CC2)[C@H]1O5 (stereo partly specified)
- IC50 ratio (Cavia porcellus [2]): 0.8
- IC50 ratio (Cavia porcellus [3]): 0.49
- IC50 ratio (Cavia porcellus [6]): 0.98
- IC50 ratio (Cavia porcellus [8]): 0.95
- IC50 ratio (Cavia porcellus [9]): 1.1

SMILES: CCC(=O)N[C@H]1CCC2(O)C3Cc4ccc(O)c5c4C2(CCN3CC2CC2)[C@H]1O5 (stereo partly specified)
- IC50 ratio (Cavia porcellus [2]): 2.9
- IC50 ratio (Cavia porcellus [3]): 0.7
- IC50 ratio (Cavia porcellus [6]): 0.9
- IC50 ratio (Cavia porcellus [8]): 1.1
- IC50 ratio (Cavia porcellus [9]): 1

SMILES: Oc1ccc2c3c1O[C@H]1[C@@H](N=C=S)CC[C@@]4(O)C(C2)N(CC2CC2)CCC314 (stereo partly specified)
- IC30 (Mus musculus [1]): 100 nM
- IC50 ratio (Mus musculus [15]): 3.1
- IC50 ratio (Cavia porcellus [17]): 0.8
- IC50 ratio (Cavia porcellus [18]): 2.3
- IC50 ratio (Mus musculus [16]): 1.2
- IC50 ratio (Cavia porcellus [2]): 9.6
- IC50 ratio (Mus musculus [4]): 6.6
- max inhibition (Mus musculus [5]): 45%
- IC50 ratio (Cavia porcellus [19]): 1.4
- IC50 ratio (Cavia porcellus [6]): 1.2
- IC50 ratio (Mus musculus [7]): 10.7
- IC50 ratio (Cavia porcellus [8]): 2.1
- IC50 ratio (Cavia porcellus [9]): 2.4

SMILES: O=C(CI)N[C@@H]1CCC2(O)C3Cc4ccc(O)c5c4C2(CCN3CC2CC2)[C@H]1O5 (stereo partly specified)
- IC50 (Mus musculus [20]): > 1000 nM
- IC50 ratio (Cavia porcellus [11]): 0.7
- max inhibition (Cavia porcellus [12]): 55%
- IC50 ratio (Cavia porcellus [3]): 1.2
- IC50 ratio (Mus musculus [4]): 1.8
- IC50 ratio (Cavia porcellus [6]): 1.2
- IC50 ratio (Mus musculus [7]): 20
- IC50 ratio (Cavia porcellus [8]): 2.4
- IC50 ratio (Cavia porcellus [9]): 2.1

SMILES: C=CC(=O)N[C@H]1CCC2(O)C3Cc4ccc(O)c5c4C2(CCN3CC2CC2)[C@H]1O5 (stereo partly specified)
- IC50 ratio (Cavia porcellus [2]): 1.5
- IC50 ratio (Cavia porcellus [3]): 0.78
- IC50 ratio (Cavia porcellus [6]): 0.8
- IC50 ratio (Cavia porcellus [8]): 1.2
- IC50 ratio (Cavia porcellus [9]): 1.2

SMILES: COC(=O)/C=C/C(=O)N[C@@H]1CC[C@@]2(O)[C@H]3Cc4ccc(O)c5c4[C@@]2(CCN3CC2CC2)[C@H]1O5
- IC50 ratio (Mus musculus [21]): 1.8
- IC50 ratio (Cavia porcellus [11]): 1.3
- IC50 ratio (Cavia porcellus [17]): 1
- IC50 ratio (Cavia porcellus [2]): 5
- IC50 ratio (Mus musculus [4]): 1.1
- IC50 ratio (Cavia porcellus [13]): 18.8
- IC50 ratio (Mus musculus [7]): 10.6
- IC50 ratio (Mus musculus [22]): 3.9
- IC50 ratio (Cavia porcellus [23]): 1.2
- IC50 ratio (Cavia porcellus [8]): 6

SMILES: CCC(=O)N[C@@H]1CCC2(O)C3Cc4ccc(O)c5c4C2(CCN3CC2CC2)[C@H]1O5 (stereo partly specified)
- IC50 ratio (Cavia porcellus [2]): 0.81
- IC50 ratio (Cavia porcellus [3]): 1
- IC50 ratio (Cavia porcellus [6]): 0.85
- IC50 ratio (Cavia porcellus [8]): 1.3
- IC50 ratio (Cavia porcellus [9]): 1.5

SMILES: COC(=O)/C=C\C(=O)N[C@@H]1CC[C@@]2(O)C3Cc4ccc(O)c5c4C2(CCN3CC2CC2)[C@H]1O5 (stereo partly specified)
- IC50 ratio (Cavia porcellus [2]): 1.1
- IC50 ratio (Cavia porcellus [3]): 1
- IC50 ratio (Cavia porcellus [6]): 0.6
- IC50 ratio (Cavia porcellus [8]): 1.5
- IC50 ratio (Cavia porcellus [9]): 0.63

SMILES: COC(=O)/C=C/C(=O)N[C@H]1CC[C@@]2(O)[C@H]3Cc4ccc(O)c5c4[C@@]2(CCN3CC2CC2)[C@H]1O5
- IC30 (Mus musculus [1]): 80 nM
- IC50 ratio (Cavia porcellus [2]): 7.3
- IC50 ratio (Cavia porcellus [3]): 0.92
- IC50 ratio (Mus musculus [4]): 0.37
- max inhibition (Mus musculus [5]): 60%
- IC50 ratio (Mus musculus [7]): 0.52
- IC50 ratio (Cavia porcellus [23]): 0.86
- IC50 ratio (Cavia porcellus [8]): 1.2
- IC50 ratio (Cavia porcellus [9]): 0.87
